Bioassay records from PubChem BioAssay.
Shown is part of a subset that was picked to be rich in hits.
HEK293 NFkB inh: inhibitors of the PMA/ionomycin-induced NF-kB reporter in HEK293 cells; inhibition, % at 3 µM; HEK-293 NF-kB luciferase reporter, luminescence; hit rate 0.21% among 62,000;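 active = inhibition above the mean of all tested compounds plus 3 SD, cut at about 40% in these data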
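Reagent: PMA plus ionomycin mix as NF-kB-activating stimulus. Assay system: NF-kB luciferase reporter HEK-293 cells. Technique: luminescence from luciferase substrate reagent. Incubation: 1 h compound pre-incubation, 16 h PMA/ionomycin at 37 °C. Benchmarks: DMSO only as uninhibited control, 10 µM reference inhibitor as full inhibition. Repeats: tested once.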
Jurkat tox 60K: reduces viability or proliferation of Jurkat cells; Jurkat E6.1 viability, ATP luminescence, 48 h; inhibition, % at 4 µM; hit rate 1.2% among 56,000; AID 463;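 active = inhibition above the mean inhibition of all tested compounds plus 3 SD, cut at about 28% in these data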
Calb biofilm kill: kills Candida albicans biofilms | C. albicans biofilm + clotrimazole, Alamar Blue | inhibition, % at 6 µM | hit rate 0.14% among 85,000 | AID 834;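 active = inhibition above 20%; inactive = inhibition below 20%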;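 note: preformed 24 hr biofilms exposed to compound for 48 hr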
TNAP act mid DEA: activates human TNAP at intermediate phosphate acceptor concentration | activation factor at 20 µM | purified TNAP, CDP-star luminescence, 100 mM DEA, 30 min; hits give high values; scale: 0 levamisole-inhibited, 1 vehicle-only enzyme | 64,000 tested, under 10 active | AID 813;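 active = activation factor of at least 2 at 20 µM, relative to controls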
Target sequence (P05186 whole entry, looked up): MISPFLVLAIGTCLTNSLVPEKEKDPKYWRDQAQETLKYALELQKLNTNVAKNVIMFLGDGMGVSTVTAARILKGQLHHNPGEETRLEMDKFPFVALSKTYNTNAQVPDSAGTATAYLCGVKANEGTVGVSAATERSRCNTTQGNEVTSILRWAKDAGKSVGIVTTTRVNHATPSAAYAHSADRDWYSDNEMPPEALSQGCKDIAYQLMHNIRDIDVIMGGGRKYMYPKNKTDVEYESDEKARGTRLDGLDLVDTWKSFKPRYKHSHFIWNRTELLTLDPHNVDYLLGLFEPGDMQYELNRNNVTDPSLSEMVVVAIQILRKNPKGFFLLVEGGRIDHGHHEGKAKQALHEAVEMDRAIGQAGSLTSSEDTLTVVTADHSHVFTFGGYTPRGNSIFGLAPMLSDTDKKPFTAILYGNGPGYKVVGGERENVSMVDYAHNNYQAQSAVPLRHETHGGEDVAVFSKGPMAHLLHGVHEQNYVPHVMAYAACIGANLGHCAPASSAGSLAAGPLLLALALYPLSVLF
MMP-13 inhibitor: MMP13 (human) collagenase inhibition; MMP-13 fTHP FRET cleavage, Mca fluorescence; AID 570; P45452; hit rate 0.07% among 65,000; inhibition, % at 4 µM;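 active = inhibition above the mean of compound-free control plate wells plus 3 SD, cut at about 14% in these data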
A number is an active result.

What do the screens show for `CCOC(=O)N1CCC(NC(=O)c2ccc3c(c2)sc2nc(-c4cccc(OC)c4)cn23)CC1`?
HEK293 NFkB inh: inactive; Jurkat tox 60K: 35; Calb biofilm kill: inactive; TNAP act mid DEA: inactive; MMP-13 inhibitor: inactive

Results for Cn1ncc2c(Nc3ccc(-c4ccccc4)cc3)ncnc21 ?
HEK293 NFkB inh: inactive; Jurkat tox 60K: 34.9; TNAP act mid DEA: inactive; MMP-13 inhibitor: inactive

How did COCc1cc(CN2CCN(C)CC2)c(O)c2ncccc12 do in these assays?
Calb biofilm kill: inactive

What do the screens show for `CCCOc1ccc(C(=O)Nc2ccc(Cl)cn2)cc1`?
Calb biofilm kill: inactive

What do the screens show for `CCOC(=O)Nc1ccc2c(c1)N(C(=O)C(C)N1CCCC1)c1ccccc1CC2` (centres undefined)?
Calb biofilm kill: inactive

Results for Cn1c(=O)c2c(nc(NCc3ccco3)n2C/C=C/c2ccccc2)n(C)c1=O ?
HEK293 NFkB inh: inactive; Jurkat tox 60K: 49.3; Calb biofilm kill: inactive; TNAP act mid DEA: inactive; MMP-13 inhibitor: inactive

Results for COc1ccc(CCNC(=O)CNS(=O)(=O)c2cccs2)cc1OC ?
Calb biofilm kill: inactive

How did O=S(=O)(c1ccc(Cl)cc1)n1nnc2ccccc21 do in these assays?
Calb biofilm kill: inactive

Results for CCc1nc(SCc2ccc(C(=O)OC)o2)c2c(=O)n(C)c(=O)n(C)c2n1 ?
HEK293 NFkB inh: inactive; Jurkat tox 60K: inactive; Calb biofilm kill: inactive; TNAP act mid DEA: inactive; MMP-13 inhibitor: inactive

How did CC(C)c1ccc(CN2CC(C(=O)O)CC2=O)cc1 (centres undefined) do in these assays?
Calb biofilm kill: inactive

How did COc1cc2c(O)c3c(c(-c4ccc5c(c4)OCO5)c2cc1OC)C(=O)OC3 do in these assays?
HEK293 NFkB inh: inactive; Jurkat tox 60K: 60.5; Calb biofilm kill: inactive; TNAP act mid DEA: inactive; MMP-13 inhibitor: inactive

What do the screens show for `CC(C)(C)Nc1nc2nonc2nc1NC(C)(C)C`?
Calb biofilm kill: inactive

How did COc1ccc(S(=O)(=O)Nc2cc(Cl)ccc2OC)cc1 do in these assays?
HEK293 NFkB inh: inactive; Jurkat tox 60K: 76; Calb biofilm kill: inactive; TNAP act mid DEA: inactive; MMP-13 inhibitor: inactive

Results for N=c1c2c(-c3ccccc3)c(-c3ccccc3)n(Cc3ccccc3)c2ncn1CCCn1ccnc1 ?
Calb biofilm kill: inactive; TNAP act mid DEA: inactive; MMP-13 inhibitor: inactive

Results for CC(=O)c1cccc(NC(=O)c2ccc(Br)o2)c1 ?
HEK293 NFkB inh: inactive; Jurkat tox 60K: inactive; Calb biofilm kill: inactive; TNAP act mid DEA: inactive; MMP-13 inhibitor: inactive

What do the screens show for `O=C(Nc1cccc(OC(F)(F)F)c1)c1ccc(Br)o1`?
HEK293 NFkB inh: inactive; Jurkat tox 60K: inactive; Calb biofilm kill: inactive; TNAP act mid DEA: 2.3; MMP-13 inhibitor: inactive

Results for CCOC(=O)c1[nH]c(C)c(C(=O)N2CCc3ccccc32)c1C ?
HEK293 NFkB inh: inactive; Jurkat tox 60K: 97; Calb biofilm kill: inactive; TNAP act mid DEA: inactive; MMP-13 inhibitor: inactive

How did Cc1[nH]nc2c1C(C1CC=CCC1)C(C#N)=C(N)O2 (centres undefined) do in these assays?
HEK293 NFkB inh: inactive; Jurkat tox 60K: inactive; TNAP act mid DEA: inactive; MMP-13 inhibitor: inactive

How did COc1cc(-c2nnc(SC(C)C(=O)Nc3c(C)n(C)n(-c4ccccc4)c3=O)o2)cc(OC)c1OC (centres undefined) do in these assays?
Calb biofilm kill: inactive

What do the screens show for `COc1ccc(OC)c(C(C)NC(=O)c2ccco2)c1` (centres undefined)?
HEK293 NFkB inh: inactive; Jurkat tox 60K: 40; TNAP act mid DEA: inactive; MMP-13 inhibitor: inactive

Results for Cc1ccccc1CN1CCNC(=O)C1CC(=O)O (centres undefined) ?
HEK293 NFkB inh: inactive; Jurkat tox 60K: inactive; Calb biofilm kill: 28.3; TNAP act mid DEA: inactive; MMP-13 inhibitor: inactive

Results for CNc1nc(C)c(C(=O)OCc2ccccc2)s1 ?
HEK293 NFkB inh: inactive; Jurkat tox 60K: 66; Calb biofilm kill: inactive; TNAP act mid DEA: inactive; MMP-13 inhibitor: inactive

Results for Cc1ccc(S(=O)(=O)/C(C#N)=C/c2c(N3CC(C)OC(C)C3)nc3c(C)cccn3c2=O)cc1 (centres undefined) ?
Calb biofilm kill: inactive

How did CCOC(=O)N1CCN(CC(=O)Nc2c(C(=O)OC)[nH]c3ccc(Cl)cc23)CC1 do in these assays?
HEK293 NFkB inh: inactive; Jurkat tox 60K: 31; Calb biofilm kill: inactive; TNAP act mid DEA: inactive; MMP-13 inhibitor: inactive

Results for O=c1oc2cc(Cl)ccc2n1CSc1nc2ccccc2s1 ?
Calb biofilm kill: inactive

How did COc1ccccc1C1C=C(c2ccc(C)cc2)Nc2nnnn21 (centres undefined) do in these assays?
HEK293 NFkB inh: inactive; Jurkat tox 60K: 35.9; Calb biofilm kill: inactive; TNAP act mid DEA: inactive; MMP-13 inhibitor: inactive

Results for COc1ccc2nc(NC(=O)c3cccc(OCc4c(C)noc4C)c3)sc2c1 ?
HEK293 NFkB inh: inactive; Jurkat tox 60K: 70; Calb biofilm kill: inactive; TNAP act mid DEA: inactive; MMP-13 inhibitor: inactive

Results for COC(=O)c1ccc(C2C(C(=O)Nc3ccc(C)cc3C)=C(C)Nc3ncnn32)cc1 (centres undefined) ?
HEK293 NFkB inh: inactive; Jurkat tox 60K: inactive; Calb biofilm kill: inactive; TNAP act mid DEA: inactive; MMP-13 inhibitor: inactive

What do the screens show for `COc1ccccc1CNC(=O)CCS(=O)(=O)c1cccc2nonc12`?
Calb biofilm kill: inactive
